Results from different studies.
Each line is one published result; the experiments were not run side by side.
Read-out: cell growth or viability

SMILES	cell line	assay	setting	IC50
CC1=C(O)C(=O)C=C2C1=CC=C1[C@@]2(C)CC[C@@]2(C)[C@@H]3C[C@](C)(C(=O)OCCCCCCCO)CC[C@]3(C)CC[C@]12C	AGS	MTT	48 h	0.41 µM
Cc1cnc(NC2CCOCC2)nc1-n1cnc(C(=O)NC(CN)c2cc(F)cc(Cl)c2)c1 (stereo not drawn)	JVM13	MTS		2.7 µM
CC1=C(O)C(=O)C=C2C1=CC=C1[C@@]2(C)CC[C@@]2(C)[C@@H]3C[C@](C)(C(=O)OCCCBr)CC[C@]3(C)CC[C@]12C	AGS	MTT	48 h	0.36 µM
CCCCCCCCCCCC(=O)Oc1c(C)c(O)c(C(=O)/C=C/c2ccccc2)c(OC)c1C	KKU-M213	SRB	72 h	> 50 µM
CCSC(=O)c1ncn2c(=O)n(C)nnc12	U-87 MG	resazurin	7 days	64 µM
CC1=C(O)C(=O)C=C2C1=CC=C1[C@@]2(C)CC[C@@]2(C)[C@@H]3C[C@](C)(C(=O)OCCCCCO)CC[C@]3(C)CC[C@]12C	AGS	MTT	48 h	0.43 µM
CCc1ccc(N2NC(=O)/C(=C/c3ccc(-c4ccc(S(=O)(=O)Nc5nccs5)cc4)o3)C2=O)cc1	MEF	MTT	72 h	50 µM
COc1c(C)c(OC)c2c(c1C)OC(c1ccccc1)CC2=O (stereo not drawn)	KKU-M213	SRB	72 h	> 50 µM
C=C(C)C(=O)Nc1ccc(-c2c(-c3ccc(Oc4nccc(C)n4)c(F)c3)c3c(N)ncnc3n2C)cc1	JMSU-1	ATP luminescence	96 h	1.06 µM
COc1ccc(Br)cc1/C=C/C(=O)c1ccc(NC(C)=O)cc1	MEF	MTT	72 h	1 µM
Cc1cccc(-n2ncc(Br)c(Br)c2=O)c1	PC-9	resazurin	96 h	0.86 µM
C=CC(=O)Nc1cc(Nc2nccc(-c3cn(C)c4ccccc34)n2)c(OC)cc1N(C)CCN(C)C	PC-9	ATP luminescence	72 h	0.0043 µM
CC1=C(O)C(=O)C=C2C1=CC=C1[C@@]2(C)CC[C@@]2(C)[C@@H]3C[C@](C)(C(=O)OCCCn4ccc5ccccc54)CC[C@]3(C)CC[C@]12C	AGS	MTT	48 h	2.1 µM
C#CCSc1nc(Sc2nnnn2-c2ccccc2)c2nnn(Cc3ccc(OC)cc3)c2n1	Raji	MTS	6 days	3.32 µM
CC1=C(O)C(=O)C=C2C1=CC=C1[C@@]2(C)CC[C@@]2(C)[C@@H]3C[C@](C)(C(=O)OCCO)CC[C@]3(C)CC[C@]12C	AGS	MTT	48 h	0.47 µM
COc1cccc2c1C(=O)c1c(O)c3c(c(O)c1C2=O)C[C@@](O)(C(=O)CO)C[C@@H]3O[C@H]1C[C@H](N)[C@H](O)[C@H](C)O1	ChaGo-K-1	MTT	48 h	0.65 µg/mL
O=C1NCCc2[nH]c(-c3ccncc3)cc21	EKVX			> 10 µM
Cc1ncn2c(=O)n(C)nnc12	U-87 MG	resazurin	7 days	3 µM
CC(=O)Nc1nc(C)c(-c2csc(Nc3ccccc3)n2)s1	MEF	MTT	72 h	21.4 µM
COCCCOC(=O)[C@]1(C)CC[C@]2(C)CC[C@]3(C)C4=CC=C5C(=CC(=O)C(O)=C5C)[C@]4(C)CC[C@@]3(C)[C@@H]2C1	AGS	MTT	48 h	0.39 µM
COc1cccc2c1C(=O)c1c(O)c3c(c(O)c1C2=O)C[C@@](O)(C(=O)CO)C[C@@H]3O[C@H]1C[C@H](N)[C@H](O)[C@H](C)O1	AGS	MTT	24 h	< 0.625 µM
